# Data as given in ChEMBL document CHEMBL1154419, “Pharmacodynamic effects of telavancin against methicillin-resistant and methicillin-susceptible Staphylococcus aureus strains in the presence of human albumin or serum and in an in vitro kinetic model” (Antimicrob Agents Chemother, 2007).
# Active and inactive are the calls of the source. The calls are words filed in the database; no cut-off is given here.
# Experiments:
# [1] = tested on: Staphylococcus aureus; test: Antibacterial activity against methicillin-resistant Staphylococcus aureus ATCC 33591 after 18 to 24 hrs by macrodilution technique; format: functional
# Summary of the method: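 Broth macrodilution per CLSI, run in triplicate on separate occasions. Twofold serial drug dilutions in broth, inoculum approx. 5 × 10⁵ CFU/ml, 37°C for 18 to 24 h. MIC taken as the lowest concentration with no visible growth.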
# [2] = tested on: Staphylococcus aureus; test: Antibacterial activity against methicillin-susceptible Staphylococcus aureus ATCC 13709 assessed as bacterial regrowth at 0.25 times MIC; format: functional, organism-based
# Summary of the method: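 Static time-kill in cation-supplemented M-H broth, inoculum ~5 × 10⁵ CFU/ml, 37°C; samples at 0, 3, 6, 12 and 24 h plated on blood agar for viable counts (detection limit 5 × 10¹ CFU/ml); duplicate runs.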
# [3] = tested on: Staphylococcus aureus; test: Antibacterial activity against methicillin-resistant Staphylococcus aureus ATCC 33591 assessed as bacterial regrowth at 0.5 times MIC after 24 hrs in presence of human albumin; format: functional, organism-based
# Summary of the method: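 Static time-kill in M-H broth, in M-H broth with 40 g/liter fatty-acid-free purified human albumin, or in M-H broth with inactivated 50% human serum. Inoculum approx. 5 × 10⁵ CFU/ml, drug at 0.5, 1, 2.5, 5, 10, 25 and 50× MIC, 37°C. Samples at 0, 3, 6, 12 and 24 h plated on blood agar, counted after 24 h. Detection limit 5 × 10¹ CFU/ml. Run in duplicate.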
# [4] = tested on: Staphylococcus aureus; test: Antibacterial activity against methicillin-resistant Staphylococcus aureus ATCC 33591 assessed as bacterial killing at 10 times MIC after 24 hrs in PBS-nutrient depleted medium; format: functional, organism-based
# Summary of the method: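 Strain diluted in M-H broth to approx. 10⁵ CFU/ml and grown 6 h into log phase, then split. Broth tubes got drug at 10× MIC directly. PBS tubes were transferred to PBS and held 3 h more, then dosed at 10× MIC. Growth controls were run in each medium. Viable counts at 0, 3, 6, 9, 12 and 24 h. Run in duplicate.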
# [5] = tested on: Staphylococcus aureus; test: Antibacterial activity against methicillin-susceptible Staphylococcus aureus ATCC 13709 assessed as change in bacterial burden at 1 mg/liter after 2 hrs; format: functional
# [6] = tested on: Staphylococcus aureus; test: Antibacterial activity against methicillin-susceptible Staphylococcus aureus ATCC 13709 assessed as change in bacterial burden at 1 mg/liter after 24 hrs; format: functional
# [7] = tested on: Staphylococcus aureus; test: Antibacterial activity against methicillin-resistant Staphylococcus aureus ATCC 33591 assessed as change in bacterial burden at 10 mg/liter after 8 hrs; format: functional
# Summary of the method: (§1)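 In vitro kinetic model: spinner flask with 0.45-μm filter and prefilter, stirred, M-H broth at 37°C, starting inoculum approx. 5 × 10⁵ CFU/ml. Single initial drug dose of 1.0 to 40 mg/liter, with flow set to give a half-life of approx. 8 h. Viable counts at 0, 2, 4, 6, 8, 12 and 24 h. Duplicate runs per strain and concentration.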
# [8] = tested on: Staphylococcus aureus; test: Antibacterial activity against methicillin-susceptible Staphylococcus aureus ATCC 13709 assessed as change in bacterial burden at 2.5 mg/liter after 12 hrs; format: functional
# [9] = tested on: Staphylococcus aureus; test: Antibacterial activity against methicillin-resistant Staphylococcus aureus ATCC 33591 assessed as change in bacterial burden at 20 mg/liter after 4 hrs; format: functional; summary of the method: as §1
# [10] = tested on: Staphylococcus aureus; test: Antibacterial activity against methicillin-resistant Staphylococcus aureus ATCC 33591 assessed as change in bacterial burden at 1 mg/liter after 2 hrs; format: functional; summary of the method: as §1
# [11] = tested on: Staphylococcus aureus; test: Antibacterial activity against methicillin-susceptible Staphylococcus aureus ATCC 13709 assessed as change in bacterial burden at 5 mg/liter after 12 hrs; format: functional
# [12] = tested on: Staphylococcus aureus; test: Antibacterial activity against methicillin-susceptible Staphylococcus aureus ATCC 13709 assessed as change in bacterial burden at 5 mg/liter after 8 hrs; format: functional
smiles,measurement,setting,value
CCCCCCCCCCNCCN[C@@]1(C)C[C@H](O[C@H]2[C@H](Oc3c4cc5cc3Oc3ccc(cc3Cl)[C@@H](O)[C@@H](NC(=O)[C@@H](CC(C)C)NC)C(=O)N[C@@H](CC(N)=O)C(=O)N[C@H]5C(=O)N[C@H]3C(=O)N[C@H](C(=O)N[C@H](C(=O)O)c5cc(O)c(CNCP(=O)(O)O)c(O)c5-c5cc3ccc5O)[C@H](O)c3ccc(c(Cl)c3)O4)O[C@H](CO)[C@@H](O)[C@@H]2O)O[C@@H](C)[C@H]1O [TELAVANCIN],MIC,[1],1 µg/mL
same,Activity,[2],Active
same,Activity,[3],Active
same,Activity,[4],Active
same,deltalog10CFU/ml,[5],-0.8
same,deltalog10CFU/ml,[6],-0.5
same,deltalog10CFU/ml,[7],-3.8
same,deltalog10CFU/ml,[8],-4.7
same,deltalog10CFU/ml,[9],-2.1
same,deltalog10CFU/ml,[10],-1
same,deltalog10CFU/ml,[11],-4.7
same,deltalog10CFU/ml,[12],-4
